Test results: ChEMBL document CHEMBL1157475, “Selective influence on contextual memory: physiochemical properties associated with selectivity of benzodiazepine ligands at GABAA receptors containing the alpha5 subunit” (J Med Chem, 2008)
Activity calls are given as the source filed them. The calls are words filed in the database; no cut-off is given here.

Experiments:
[1] = biological target: T1, GABA-A receptor; alpha-1/beta-3/gamma-2 (Homo sapiens, UniProt P14867+P18507+P28472); experiment: Binding affinity to GABAA alpha-1-beta-3-gamma-2 receptor; assay type: protein-complex assay
T1 sequence (P14867 whole entry): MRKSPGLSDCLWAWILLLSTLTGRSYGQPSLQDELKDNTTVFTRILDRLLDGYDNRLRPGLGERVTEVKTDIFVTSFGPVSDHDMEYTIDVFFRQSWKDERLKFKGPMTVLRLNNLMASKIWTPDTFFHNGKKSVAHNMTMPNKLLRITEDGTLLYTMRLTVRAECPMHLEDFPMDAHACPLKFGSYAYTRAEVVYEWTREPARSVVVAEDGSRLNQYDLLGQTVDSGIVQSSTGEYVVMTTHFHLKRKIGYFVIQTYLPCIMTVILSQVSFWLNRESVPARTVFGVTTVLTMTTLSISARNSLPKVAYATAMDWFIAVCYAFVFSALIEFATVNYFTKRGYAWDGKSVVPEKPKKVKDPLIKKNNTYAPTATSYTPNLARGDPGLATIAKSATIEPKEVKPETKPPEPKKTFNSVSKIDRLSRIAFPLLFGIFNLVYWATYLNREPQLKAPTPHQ
T1 sequence (P18507 whole entry): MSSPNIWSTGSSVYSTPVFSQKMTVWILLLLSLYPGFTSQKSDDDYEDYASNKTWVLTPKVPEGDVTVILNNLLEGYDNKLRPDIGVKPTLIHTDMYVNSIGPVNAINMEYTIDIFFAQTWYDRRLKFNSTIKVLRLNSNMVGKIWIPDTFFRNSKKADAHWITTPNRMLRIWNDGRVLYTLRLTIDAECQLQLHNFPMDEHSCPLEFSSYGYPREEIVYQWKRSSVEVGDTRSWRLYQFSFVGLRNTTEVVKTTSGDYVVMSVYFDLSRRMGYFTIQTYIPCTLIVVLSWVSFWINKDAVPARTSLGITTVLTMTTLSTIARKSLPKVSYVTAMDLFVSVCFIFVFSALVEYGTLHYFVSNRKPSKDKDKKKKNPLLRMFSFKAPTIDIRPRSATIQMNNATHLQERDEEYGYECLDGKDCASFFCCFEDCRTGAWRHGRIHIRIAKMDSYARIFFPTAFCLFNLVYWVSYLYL
T1 sequence (P28472 whole entry): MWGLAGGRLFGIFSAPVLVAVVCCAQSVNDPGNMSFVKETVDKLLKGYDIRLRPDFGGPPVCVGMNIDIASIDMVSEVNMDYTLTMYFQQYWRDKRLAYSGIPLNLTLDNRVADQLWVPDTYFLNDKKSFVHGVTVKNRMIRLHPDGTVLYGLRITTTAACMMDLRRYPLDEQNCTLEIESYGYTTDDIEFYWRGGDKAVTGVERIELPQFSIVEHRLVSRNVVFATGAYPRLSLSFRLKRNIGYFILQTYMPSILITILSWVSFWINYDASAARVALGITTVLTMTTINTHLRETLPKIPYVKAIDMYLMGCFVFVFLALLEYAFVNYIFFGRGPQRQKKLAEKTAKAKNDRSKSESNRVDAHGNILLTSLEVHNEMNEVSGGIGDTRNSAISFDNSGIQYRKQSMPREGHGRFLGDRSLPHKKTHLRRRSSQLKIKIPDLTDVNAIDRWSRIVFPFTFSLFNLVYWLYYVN

[2] = biological target: T2, Gamma-aminobutyric acid receptor subunit alpha-5 (Homo sapiens, UniProt P18507+P31644+P47870); experiment: Binding affinity to GABAA alpha-5-beta-2-gamma-2 receptor
T2 sequence (P31644 whole entry): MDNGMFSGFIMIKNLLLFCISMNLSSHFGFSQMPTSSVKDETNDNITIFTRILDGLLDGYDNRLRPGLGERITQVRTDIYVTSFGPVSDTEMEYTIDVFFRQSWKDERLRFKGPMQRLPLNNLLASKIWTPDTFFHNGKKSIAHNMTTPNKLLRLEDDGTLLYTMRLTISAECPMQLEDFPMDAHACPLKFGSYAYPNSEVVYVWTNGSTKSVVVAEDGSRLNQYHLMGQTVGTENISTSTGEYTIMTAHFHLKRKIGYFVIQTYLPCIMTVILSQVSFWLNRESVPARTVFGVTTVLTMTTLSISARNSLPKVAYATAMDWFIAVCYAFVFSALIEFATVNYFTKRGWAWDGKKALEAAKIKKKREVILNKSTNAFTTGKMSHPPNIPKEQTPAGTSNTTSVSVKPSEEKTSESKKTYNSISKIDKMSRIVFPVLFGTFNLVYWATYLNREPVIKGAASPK
How it was run: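 Sf-9 insect cells infected with baculovirus carrying α5, β2 and γ2 subunits in equimolar ratio (2 MOI), harvested 60 h post-infection, then homogenized in 50 mM Tris-HCl pH 7.7. Incubated 90 min at 0 °C in triplicate; filtration and scintillation counting.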

[3] = biological target: T3, Gamma-aminobutyric acid receptor subunit alpha-1 (Homo sapiens, UniProt P14867+P18507+P47870); experiment: Binding affinity to GABAA alpha-1-beta-2-gamma-2 receptor
T3 sequence (P14867 whole entry): T1 sequence (P14867 whole entry)

[4] = biological target: T4, GABA-A receptor; alpha-6/beta-3/gamma-2 (Homo sapiens, UniProt P18507+P28472+Q16445); experiment: Binding affinity to GABAA alpha-6-beta-3-gamma-2 receptor; assay type: protein-complex assay
T4 sequence (Q16445 whole entry, one chain of several): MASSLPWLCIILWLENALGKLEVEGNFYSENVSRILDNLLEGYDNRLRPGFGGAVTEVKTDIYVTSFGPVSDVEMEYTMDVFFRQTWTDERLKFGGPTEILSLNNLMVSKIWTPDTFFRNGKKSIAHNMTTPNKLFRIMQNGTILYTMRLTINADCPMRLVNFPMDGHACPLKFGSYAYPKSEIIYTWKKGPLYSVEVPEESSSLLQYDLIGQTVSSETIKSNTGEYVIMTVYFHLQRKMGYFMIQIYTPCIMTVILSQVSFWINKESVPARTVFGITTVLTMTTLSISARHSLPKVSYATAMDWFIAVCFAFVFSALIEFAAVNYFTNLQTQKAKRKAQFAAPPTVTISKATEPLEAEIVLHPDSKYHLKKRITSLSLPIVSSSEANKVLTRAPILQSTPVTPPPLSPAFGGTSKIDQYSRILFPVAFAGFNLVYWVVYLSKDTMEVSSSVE

[5] = Selectivity for GABAA alpha-5-beta-3-gamma-2 receptor over GABAA alpha-2-beta-3-gamma-2 receptor
[6] = Selectivity for GABAA alpha-5-beta-3-gamma-2 receptor over GABAA alpha-1-beta-3-gamma-2 receptor
[7] = Selectivity for GABAA alpha-5-beta-3-gamma-2 receptor over GABAA alpha-6-beta-3-gamma-2 receptor
[8] = biological target: T5, GABA A receptor alpha-4/beta-3/gamma-2 (Homo sapiens, UniProt P18507+P28472+P48169); experiment: Binding affinity to GABAA alpha-4-beta-3-gamma-2 receptor; assay type: protein-complex assay
T5 sequence (P48169 whole entry, one chain of several): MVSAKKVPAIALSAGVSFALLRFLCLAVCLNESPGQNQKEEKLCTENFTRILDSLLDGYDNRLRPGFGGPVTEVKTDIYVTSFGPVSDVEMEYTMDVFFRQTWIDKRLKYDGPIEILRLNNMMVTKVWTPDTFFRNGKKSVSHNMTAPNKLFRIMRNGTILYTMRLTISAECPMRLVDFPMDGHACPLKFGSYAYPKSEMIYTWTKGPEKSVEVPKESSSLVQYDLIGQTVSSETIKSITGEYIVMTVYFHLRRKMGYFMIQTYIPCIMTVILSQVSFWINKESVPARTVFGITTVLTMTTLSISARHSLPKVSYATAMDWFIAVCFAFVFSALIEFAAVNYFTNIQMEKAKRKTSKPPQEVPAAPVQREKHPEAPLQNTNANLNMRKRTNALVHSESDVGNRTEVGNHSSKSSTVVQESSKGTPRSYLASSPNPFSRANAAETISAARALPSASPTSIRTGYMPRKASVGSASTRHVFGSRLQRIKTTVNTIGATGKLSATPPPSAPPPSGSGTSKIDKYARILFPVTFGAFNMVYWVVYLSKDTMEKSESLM

[9] = biological target: T5, GABA A receptor alpha-4/beta-3/gamma-2; experiment: Activity at GABAA alpha-4-beta-3-gamma-2 receptor expressed in Xenopus oocytes assessed as potentiation of GABA-induced chloride current at 1 uM; assay type: cell-based; conditions: Oocyte
Mus musculus [10] = experiment: Anticonvulsant activity in C57BL/6J mouse assessed as inhibition of increase in excitatory tone in brain at 30 mg/kg, ip; assay type: functional, organism-based; parameters: dose 30 mg/kg
[11] = Selectivity for GABAA alpha-5-beta-3-gamma-2 receptor over GABAA alpha-3-beta-3-gamma-2 receptor
[12] = biological target: T4, GABA-A receptor; alpha-6/beta-3/gamma-2; experiment: Activity at GABAA alpha-6-beta-3-gamma-2 receptor expressed in Xenopus oocytes assessed as potentiation of GABA-induced chloride current at 1 uM; assay type: cell-based; conditions: Oocyte
[13] = biological target: GABA-A receptor; alpha-2/beta-3/gamma-2 (Homo sapiens) (UniProt P18507+P28472+P47869); experiment: Activity at GABAA alpha-2-beta-3-gamma-2 receptor expressed in Xenopus oocytes assessed as potentiation of GABA-induced chloride current at 1 uM; assay type: cell-based; conditions: Oocyte
[14] = Selectivity for GABAA alpha-5-beta-3-gamma-2 receptor over GABAA alpha-4-beta-3-gamma-2 receptor
Mus musculus [15] = experiment: Inhibition of scopolamine-induced impairment of contextual memory in C57BL/6J mouse at 10 mg/kg, ip after 24 hrs; assay type: functional, organism-based; parameters: dose 10 mg/kg
How it was run: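 Male C57Bl/6 mice, 7–12 weeks old, given ip vehicle (0.9% saline with 2.5% encapsin), scopolamine 1.5 mg/kg, or scopolamine plus ligand. After 20 min: context exposure, then three 33 s tones (85 dB, 2.9 kHz), each ending with a 0.75 mA footshock. Freezing scored over 4 min in the same context 24 h later.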

[16] = biological target: T3, Gamma-aminobutyric acid receptor subunit alpha-1; experiment: Displacement of [3H]Ro15-4513 from GABAA alpha-1-beta-2-gamma-2 receptor expressed in Sf9 baculovirus system
How it was run: (§1)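 Homogenates of Sf-9 cells infected 60 h earlier with baculoviruses for each of the three subunits (2 MOI, equimolar), in 50 mM Tris-HCl pH 7.7. Competition against 0.5–1.0 nM [3H]-Ro15-4513, with unlabeled ligand from 40 pM to 10 µM (ethanol below 0.1%). Incubated 90 min at 0 °C, in triplicate. Separated by rapid filtration and read by scintillation counting.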

[17] = biological target: T2, Gamma-aminobutyric acid receptor subunit alpha-5; experiment: Displacement of [3H]Ro15-4513 from GABAA alpha-5-beta-2-gamma-2 receptor expressed in Sf9 baculovirus system; how it was run: as §1

Cn1c(=O)c2cc(Cl)ccc2n2cnc(C(=O)OCC3CC3)c12
Ki [1]: 0.0164 µM | Ki [2]: 0.0098 µM

CCCCCc1ncn2c3ccc(Cl)cc3c(=O)n(C)c12
Ki [1]: 2.05 µM | Ki [2]: 0.369 µM

CCc1ncn2c3ccc(Cl)cc3c(=O)n(C)c12
Ki [1]: 0.408 µM | Ki [2]: 0.182 µM

O=C1C2C=Nc3ccccc3C2=NN1c1ccccc1 (stereo unspecified) [CGS-8216]
Kd [3]: 0.0083 µM | Kd [2]: 0.2 µM

Cn1c(=O)c2cc(Cl)ccc2n2cnc(C(=O)OC(C)(C)C)c12
Ki [1]: 0.0173 µM | Ki [2]: 0.00065 µM

Cn1c(=O)c2cc(Cl)ccc2n2cnc(CCl)c12
Ki [1]: 0.5 µM | Ki [2]: 0.5 µM

COC(=O)c1cc2c(cn1)[nH]c1ccccc12 [BETA-CCM]
Kd [3]: 0.001 µM | Kd [2]: 0.058 µM

CC(=O)c1ncn2c3ccc(Cl)cc3c(=O)n(C)c12
Ki [1]: 17.5 µM | Ki [2]: 2.61 µM

CC(C)(C)OC(=O)c1cc2c3ccccc3nc-2c[nH]1
Kd [3]: 0.001 µM | Kd [2]: 0.111 µM

COc1ccc(-n2nc3c4ccccc4[nH]cc-3c2=O)cc1
Kd [3]: 0.0001 µM | Kd [2]: 0.005 µM

CCOC(=O)c1ncn2c1[C@@H]1CCN1C(=O)c1cc(C#C[Si](C)(C)C)ccc1-2
Kd [3]: 0.083 µM | Kd [2]: 0.0026 µM

CCOC(=O)c1ncn2c1C1CCCN1C(=O)c1cc(C#C[Si](C)(C)C)ccc1-2 (stereo unspecified)
Kd [3]: 0.2 µM | Kd [2]: 0.004 µM

COCc1ncn2c1CN(C)C(=O)c1cc(Cl)ccc1-2
Ki [4]: 9 µM | Selectivity ratio [5]: 20 | Selectivity ratio [6]: 20 | Activity [7]: 20 | Ki [8]: > 0.3 µM | Ki [1]: 0.92 µM | Activity [9]: 4% | Activity (Mus musculus [10]): Active | Selectivity Index [11]: 20 | Activity [12]: 4% | Activity [13]: 4% | Activity [14]: 20 | Activity (Mus musculus [15]): Active

CSC1SC(C(=O)c2ccc(Cl)cc2)C2CC(C)(C)CC(=O)C12 (stereo unspecified)
IC50 [16]: 0.58 µM | IC50 [17]: 0.21 µM

CCOCc1ncn2c3ccc(Cl)cc3c(=O)n(C)c12
Ki [1]: 0.5 µM | Ki [2]: 0.083 µM

CSC1SC(C(=O)c2cccc([N+](=O)[O-])c2)C2CC(C)(C)CC(=O)C12 (stereo unspecified)
IC50 [16]: > 10 µM | IC50 [17]: > 10 µM

CCCCC(=O)c1ncn2c3ccc(Cl)cc3c(=O)n(C)c12
Ki [1]: 1.58 µM | Ki [2]: 0.166 µM

C#Cc1ccc2c(c1)C(c1ccccc1)=NCC(=O)N2C
Kd [3]: 0.076 µM | Kd [2]: 0.007 µM

Cc1nn(Cc2nc(-c3cccc([N+](=O)[O-])c3)cs2)c(C)c1Br
IC50 [16]: > 10 µM | IC50 [17]: > 10 µM

O=C1C2C=Nc3ccccc3C2=NN1c1ccc(Cl)cc1 (stereo unspecified) [CGS-9896]
Kd [3]: 0.0003 µM | Kd [2]: 0.04 µM

CCOC(=O)c1ncn2c3ccc(C#C[Si](C)(C)C)cc3c(=O)n(C)c12
Kd [3]: 0.121 µM | Kd [2]: 0.005 µM

CCOC(=O)c1[nH]cc2nc3cc(OC)c(OC)cc3c-2c1CC
Kd [3]: 0.008 µM | Kd [2]: 0.001 µM

Cn1c(=O)c2cc(C#C[Si](C)(C)C)ccc2n2cnc(C(=O)OC(C)(C)C)c12
Kd [3]: 0.197 µM | Kd [2]: 0.058 µM

CC(=O)NC1N=C(c2ccccc2)c2ccccc2NC1=O (stereo unspecified)
IC50 [16]: > 10 µM | IC50 [17]: > 10 µM

CCOc1cc2c(cn1)[nH]c1ccccc12
Kd [3]: 0.0012 µM | Kd [2]: 0.826 µM

Nc1c(C(=O)c2ccc(Cl)cc2)sc2ccccc12
IC50 [16]: 1 µM | IC50 [17]: 1 µM

COCc1c(C(=O)OC(C)C)ncc2[nH]c3ccc(OCc4ccccc4)cc3c12 [ABECARNIL]
Kd [3]: 0.001 µM | Kd [2]: 0.0084 µM

CCOC(=O)c1cc2c(cn1)[nH]c1ccccc12
Kd [3]: 0.001 µM

CN1C(=O)CN=C(c2ccccc2)c2ccccc21
IC50 [16]: > 10 µM | IC50 [17]: > 10 µM

CSC1SC(C(=O)c2ccc(Cl)cc2)C2CCCC(=O)C12 (stereo unspecified)
IC50 [16]: 0.58 µM | IC50 [17]: 0.55 µM

CCCOc1cc2c(cn1)[nH]c1ccccc12
Kd [3]: 0.005 µM | Kd [2]: 0.591 µM

CSc1nccc(-c2ccc(S(=O)(=O)Nc3ccc(Cl)cc3)s2)n1
IC50 [16]: 0.47 µM | IC50 [17]: > 10 µM

Cn1c(=O)c2cc(Cl)ccc2n2cnc(CO)c12
Ki [1]: > 0.3 µM | Ki [2]: > 0.3 µM
